Converted amounts (≈) assume the structure as drawn. The source made the active and inactive calls. No cut-off for these calls is given here.
Columns and labels:
Staphylococcus aureus = experiment: Antibacterial activity against methicillin-resistant Staphylococcus aureus ATCC 33591 by CLSI M11-A7 protocol based method; assay type: functional
Outline: (§1)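 Broth MIC by a previously described standard protocol; MIC is the lowest concentration giving complete growth inhibition. Compounds were dosed from DMSO stocks with final DMSO below 0.5%. Each experiment was repeated at least three times in duplicate.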

Clostridioides difficile [1] = experiment: Antibacterial activity against Clostridium difficile UK6 by CLSI M11-A7 protocol based method; assay type: functional
Outline: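 C. difficile UK6 MICs followed CLSI media and methods for anaerobe susceptibility testing. MIC was taken as the lowest concentration giving complete growth inhibition. DMSO stocks were used, with final DMSO below 0.5%. Runs were repeated at least three times, in duplicate each time.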

[2] = tested on: Staphylococcus epidermidis; experiment: Antibacterial activity against methicillin resistant Staphylococcus epidermidis RP62A by CLSI M11-A7 protocol based method; assay type: functional; outline: as §1
Enterococcus faecalis = experiment: Antibacterial activity against vancomycin resistant Enterococcus faecalis ATCC 700802 by CLSI M11-A7 protocol based method; assay type: functional; outline: as §1
HepG2 = experiment: Cytotoxicity against human HepG2 cells assessed as reduction in cell viability after 24 hrs by MTT assay; assay type: cell-based; details: HepG2, 24 h
Outline: (§2)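 Cells were grown in DMEM with 10% FBS and 1% penicillin/streptomycin at 37°C, 5% CO2, then seeded at 10^4 cells/well overnight. They were exposed to 128 to 0.125 µg/ml compound, or 1% DMSO control, for 24 h at 37°C. MTT was added for 4 h, formazan dissolved in DMSO for 15 min, and A540 read. IC50 was relative to control-treated cells, in three replicates.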

HEK-293T = experiment: Cytotoxicity against HEK293T cells assessed as reduction in cell viability after 24 hrs by MTT assay; assay type: cell-based; details: Homo sapiens; outline: as §2
[3] = Selectivity index, ratio of IC50 for human HepG2 cells to MIC for Clostridium difficile UK6; assay type: toxicity; details: read-out: Selectivity Index
[4] = Selectivity index, ratio of IC50 for HEK293 cells to MIC for Clostridium difficile UK6; assay type: toxicity; details: human, read-out: Selectivity Index
Clostridioides difficile [5] = experiment: Antibacterial activity against Clostridium difficile UK6 infected in C57BL/6 mouse assessed as increase in mouse survival at 50 mg/kg, po bid via gavage for 5 days starting from 4 hrs post challenge measured from day 3 to 5 during compound dosing relative to control; assay type: functional
Outline: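 Female C57BL/6 mice (6 weeks) received a six-antibiotic cocktail in drinking water for 5 days, then autoclaved water for 2 days and clindamycin 10 mg/kg ip on day −1. On day 0 they were challenged by gavage with 10^6 CFU UK6 spores. Compound was given by gavage at 50 mg/kg 4 h post-challenge, then twice daily from day 1 for five days. Survival was monitored daily versus an untreated infected group (n=10 per group).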

Clostridioides difficile [6] = experiment: Antibacterial activity against Clostridium difficile UK6 infected in C57BL/6 mouse assessed as decrease in bacterial count in feces at 50 mg/kg, po bid via gavage for 5 days starting from 4 hrs post challenge by serial dilution method relative to control; assay type: functional; parameters: scale not given: the % may be the effect or the level left
Outline: (§3)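 Female 6-week C57BL/6 mice (n=10 per group) got an antibiotic cocktail in drinking water for 5 days and autoclaved water for 2 days. Clindamycin 10 mg/kg ip followed one day before gavage of 10^6 CFU UK6 spores. Dosing was 50 mg/kg by gavage at 4 h, then twice daily for five days. Feces from days 1, 3 and 5 were ethanol-shocked, serially diluted and plated anaerobically 48 h. Counts are CFU/g, triplicate plates.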

Clostridioides difficile [7] = experiment: Antibacterial activity against Clostridium difficile UK6 infected in C57BL/6 mouse assessed as decrease in diarrhea at 50 mg/kg, po bid via gavage for 5 days starting from 4 hrs post challenge measured daily during compound dosing; assay type: functional, organism-based
Outline: (§4)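 Female 6-week C57BL/6 mice (n=10 per group) were antibiotic-pretreated, given clindamycin, then gavaged with 10^6 CFU UK6 spores. Compound was given at 50 mg/kg by gavage at 4 h post-challenge, then twice daily for five days. Mice were checked daily for five days. Percent diarrhea is mice with diarrhea divided by mice in the group, compared by Pearson chi-square.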

Clostridioides difficile [8] = experiment: Antibacterial activity against Clostridium difficile UK6 infected in C57BL/6 mouse assessed as decrease in diarrhea at 50 mg/kg, po bid via gavage for 5 days starting from 4 hrs post challenge measured after 2 days relative to control; assay type: functional; parameters: scale not given: the % may be the effect or the level left; outline: as §4
Clostridioides difficile [9] = experiment: Antibacterial activity against Clostridium difficile UK6 infected in C57BL/6 mouse assessed as decrease in bacterial count in feces at 50 mg/kg, po bid via gavage for 5 days starting from 4 hrs post challenge measured after 5 days by serial dilution method relative to control; assay type: functional; outline: as §3
Mus musculus [10] = experiment: Toxicity in C57BL/6 mouse assessed as diarrhea at 50 mg/kg, po bid via gavage for 5 days starting from 4 hrs post challenge measured; assay type: organism-based; details: in vivo
Outline: (§5)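 Uninfected female 6-week C57BL/6 mice (n=5) received 50 mg/kg by gavage on the infected group's schedule: at 4 h, then twice daily for five days. They were monitored daily for five days for weight change, survival, diarrhea and other disease signs.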

Mus musculus [11] = experiment: Toxicity in C57BL/6 mouse assessed as development of Clostridium difficile infection symptoms at 50 mg/kg, po bid via gavage for 5 days starting from 4 hrs post challenge measured; assay type: organism-based; details: in vivo; outline: as §5

**Q.** For COc1cc2nccc(Nc3ccc(C)cc3)c2cc1OCc1ccc(C)cc1, which MIC (Staphylococcus aureus) is on record?
**A.** Its MIC is 12 µg/mL (≈ 31.2 µM).

**Q.** And the MIC (Clostridioides difficile [1])?
**A.** The MIC was over 16 µg/mL.

**Q.** With COc1cc2nccc(Nc3ccc(F)c(Cl)c3)c2cc1OCCOc1ccccc1 as the molecule, how does the MIC (Staphylococcus aureus) read?
**A.** The MIC was 3 µg/mL (≈ 6.84 µM).

**Q.** And the MIC [2]?
**A.** The MIC was 3 µg/mL (≈ 6.84 µM).

**Q.** What about the MIC (Enterococcus faecalis) of the same molecule?
**A.** The MIC was 3 µg/mL (≈ 6.84 µM).

**Q.** What about the MIC (Clostridioides difficile [1]) of the same molecule?
**A.** The MIC was 4 µg/mL (≈ 9.11 µM).

**Q.** Which MIC (Staphylococcus aureus) does the source give for COc1cc2nccc(Nc3ccc(C(F)(F)F)cc3)c2cc1OCc1ccc(C(F)(F)F)cc1 here?
**A.** The MIC was 0.75 µg/mL (≈ 1.52 µM).

**Q.** What about the MIC [2] of the same molecule?
**A.** The MIC was 3 µg/mL (≈ 6.09 µM).

**Q.** What about the MIC (Enterococcus faecalis) of the same molecule?
**A.** Its MIC is 0.75 µg/mL (≈ 1.52 µM).

**Q.** And the MIC (Clostridioides difficile [1])?
**A.** The MIC was 2 µg/mL (≈ 4.06 µM).

**Q.** And the IC50 (HepG2)?
**A.** Its IC50 is 70.7 µM.

**Q.** And the IC50 (HEK-293T)?
**A.** Its IC50 is 58.1 µM.

**Q.** What about the selectivity ratio [3] of the same molecule?
**A.** Its selectivity ratio is 15.

**Q.** What about the selectivity ratio [4] of the same molecule?
**A.** Its selectivity ratio is 15.

**Q.** Which MIC (Staphylococcus aureus) does the source give for COc1cc2nccc(Nc3ccc(C)cc3)c2cc1OCc1ccc(C(F)(F)F)cc1 here?
**A.** The MIC was 3 µg/mL (≈ 6.84 µM).

**Q.** What about the MIC [2] of the same molecule?
**A.** Its MIC is 3 µg/mL (≈ 6.84 µM).

**Q.** What about the MIC (Enterococcus faecalis) of the same molecule?
**A.** Its MIC is 3 µg/mL (≈ 6.84 µM).

**Q.** What about the MIC (Clostridioides difficile [1]) of the same molecule?
**A.** Its MIC is 4 µg/mL (≈ 9.12 µM).

**Q.** Which MIC (Clostridioides difficile [1]) does the source give for CN[C@H](CC(C)C)C(=O)N[C@H]1C(=O)N[C@@H](CC(N)=O)C(=O)N[C@H]2C(=O)N[C@H]3C(=O)N[C@H](C(=O)N[C@H](C(=O)O)c4cc(O)cc(O)c4-c4cc3ccc4O)[C@H](O)c3ccc(c(Cl)c3)Oc3cc2cc(c3O[C@@H]2O[C@H](CO)[C@@H](O)[C@H](O)[C@H]2O[C@H]2C[C@](C)(N)[C@H](O)[C@H](C)O2)Oc2ccc(cc2Cl)[C@H]1O [VANCOMYCIN] here?
**A.** Its MIC is 0.5 µg/mL (≈ 0.345 µM).

**Q.** For COc1cc2nccc(Nc3ccc(F)c(Cl)c3)c2cc1OCc1ccccc1C, which MIC (Staphylococcus aureus) is on record?
**A.** Its MIC is 1.5 µg/mL (≈ 3.55 µM).

**Q.** What about the MIC [2] of the same molecule?
**A.** Its MIC is 3 µg/mL (≈ 7.09 µM).

**Q.** What about the MIC (Enterococcus faecalis) of the same molecule?
**A.** Its MIC is 1.5 µg/mL (≈ 3.55 µM).

**Q.** What about the MIC (Clostridioides difficile [1]) of the same molecule?
**A.** The MIC was 8 µg/mL (≈ 18.9 µM).

**Q.** What does the source list for COc1cc2nccc(Nc3ccc(F)c(Cl)c3)c2cc1OCc1ccc(C(F)(F)F)cc1?
**A.** MIC (Staphylococcus aureus): 1.5 µg/mL (≈ 3.15 µM); MIC [2]: 3 µg/mL (≈ 6.29 µM); MIC (Enterococcus faecalis): 1.5 µg/mL (≈ 3.15 µM); MIC (Clostridioides difficile [1]): 4 µg/mL (≈ 8.39 µM)

**Q.** Which results are given for COc1cc2nccc(Nc3ccc(F)c(Cl)c3)c2cc1OCc1ccc(C(C)C)cc1?
**A.** MIC (Staphylococcus aureus): 1.5 µg/mL (≈ 3.33 µM); MIC [2]: 6 µg/mL (≈ 13.3 µM); MIC (Enterococcus faecalis): 3 µg/mL (≈ 6.65 µM); MIC (Clostridioides difficile [1]): 1 µg/mL (≈ 2.22 µM); IC50 (HepG2): 148 µM; IC50 (HEK-293T): 146 µM; selectivity ratio [3]: > 60; selectivity ratio [4]: > 60; Activity (Clostridioides difficile [5]): 20%; Activity (Clostridioides difficile [6]): >80%; Activity (Clostridioides difficile [7]): Active; Activity (Clostridioides difficile [8]): 32%; fold change (FC) (Clostridioides difficile [9]): 14; Activity (Mus musculus [10]): Non-Toxic; Activity (Mus musculus [11]): Non-Toxic

**Q.** Which results are given for COc1cc2nccc(Nc3cccc(C(F)(F)F)c3)c2cc1OCc1ccc(C(F)(F)F)cc1?
**A.** MIC (Staphylococcus aureus): 3 µg/mL (≈ 6.09 µM); MIC [2]: 6 µg/mL (≈ 12.2 µM); MIC (Enterococcus faecalis): 3 µg/mL (≈ 6.09 µM); MIC (Clostridioides difficile [1]): 4 µg/mL (≈ 8.12 µM)

**Q.** What does the source list for CCCCCCCCCC(=O)N[C@@H](Cc1c[nH]c2ccccc12)C(=O)N[C@@H](CC(N)=O)C(=O)N[C@@H](CC(=O)O)C(=O)N[C@@H]1C(=O)NCC(=O)N[C@@H](CCCN)C(=O)N[C@@H](CC(=O)O)C(=O)N[C@H](C)C(=O)N[C@@H](CC(=O)O)C(=O)NCC(=O)N[C@H](CO)C(=O)N[C@@H]([C@H](C)CC(=O)O)C(=O)N[C@@H](CC(=O)c2ccccc2N)C(=O)O[C@@H]1C [DAPTOMYCIN]?
**A.** MIC (Staphylococcus aureus): 0.5 µg/mL (≈ 0.309 µM); MIC [2]: 0.5 µg/mL (≈ 0.309 µM); MIC (Enterococcus faecalis): 1 µg/mL (≈ 0.617 µM)

— ChEMBL document CHEMBL4118238, “Facilely accessible quinoline derivatives as potent antibacterial agents” (Bioorg Med Chem, 2018)
